Experiment: Tested for pharmacokinetic parameter in fasted Beagle dogs (Clearance value of the compound) iv administration.
Type: ADME, organism-based, Canis lupus familiaris
Details: dog, in vivo
How it was run: (§1)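 Single intravenous bolus of 10 mg/kg given to fasted beagle dogs. Plasma was extracted with hexane and assayed by GC with electron-capture detection or by reverse-phase HPLC, depending on the analyte. Concentrations below the minimum quantifiable level were ignored when computing means. Half-life and CL were derived from plasma profiles by model-independent methods, and AUC by the trapezoidal rule.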

| clearance [mL/min/kg] | SMILES |
| --- | --- |
| 12.8 | Cc1cc(CCCOc2c(C)cc(-c3noc(C(F)(F)F)n3)cc2C)on1 [PLECONARIL] |
| 31.8 | Cc1cc(CCCCCOc2c(Cl)cc(C3=NCCO3)cc2Cl)on1 [WIN-54954] |

Experiment: t1/2 in monkey liver microsomes
Type: ADME, Microsome
Details: simiiformes

| SMILES | half-life [h] |
| --- | --- |
| Cc1cc(CCCOc2c(C)cc(-c3noc(C(F)F)n3)cc2C)on1 | 1.42 |
| Cc1cc(CCCOc2c(C)cc(-c3noc(CF)n3)cc2C)on1 | 0.233 |
| Cc1ccc(CCCOc2c(C)cc(-c3noc(C)n3)cc2C)cn1 | 1.37 |
| Cc1nc(-c2cc(C)c(OCCCc3cccc(F)n3)c(C)c2)no1 | 0.283 |
| Cc1cc(CCCOc2c(C)cc(-c3noc(C#N)n3)cc2C)on1 | 0.283 |
| CCOc1nc(-c2cc(C)c(OCCCc3cc(C)no3)c(C)c2)no1 | > 2.5 |
| Cc1cc(CCCOc2c(C)cc(-c3noc(C4CC4)n3)cc2C)on1 | 2.23 |
| CCc1cc(CCCOc2c(C)cc(-c3noc(C)n3)cc2C)on1 | 0.183 |
| COc1nc(-c2cc(C)c(OCCCc3cc(C)no3)c(C)c2)no1 | 0.55 |
| Cc1cc(-c2noc(C3CC3)n2)cc(C)c1OCCCc1cc(C2CC2)no1 | > 2.5 |
| COCc1cc(CCCOc2c(C)cc(-c3noc(C)n3)cc2C)on1 | 0.5 |
| Cc1cc(-c2noc(C3CC3)n2)cc(C)c1OCCCc1cc(CO)no1 | > 2.5 |
| Cc1cc(CCCOc2c(C)cc(-c3noc(C)n3)cc2C)on1 | 0.45 |
| CCc1cc(CCCOc2c(C)cc(-c3noc(C4CC4)n3)cc2C)on1 | 0.9 |
| Cc1cc(-c2noc(C3CC3)n2)cc(C)c1OCCCc1cc(OCCO)no1 | > 2.5 |
| CCOc1cc(CCCOc2c(C)cc(-c3noc(C4CC4)n3)cc2C)on1 | > 2.5 |
| COCc1cc(CCCOc2c(C)cc(-c3noc(C4CC4)n3)cc2C)on1 | > 2.5 |

Second part, the molecule after the results:

| half-life [h] | SMILES |
| --- | --- |
| 1.58 | COCc1cc(CCCOc2c(C)cc(-c3noc(C(F)(F)F)n3)cc2C)on1 |
| 0.183 | Cc1cc(CCCOc2c(C)cc(-c3noc(C(Cl)(Cl)Cl)n3)cc2C)on1 |
| 1.97 | Cc1ccc(CCCOc2c(C)cc(-c3noc(C(F)(F)F)n3)cc2C)cn1 |
| 2.3 | Cc1cc(CCCOc2c(C)cc(-c3noc(C(N)=O)n3)cc2C)on1 |
| 1.1 | Cc1cc(CCCOc2c(C)cc(-c3noc(C(C)(F)F)n3)cc2C)on1 |
| 1.05 | CC(=O)c1ccc(CCCOc2c(C)cc(-c3noc(C(F)(F)F)n3)cc2C)o1 |
| 0.533 | Cc1cc(CCCOc2c(C)cc(-c3noc(CC(F)(F)F)n3)cc2C)on1 |
| > 2.5 | CCc1cc(CCCOc2c(C)cc(-c3noc(C(F)(F)F)n3)cc2C)on1 |
| > 2.5 | Cc1cc(-c2noc(C(F)(F)F)n2)cc(C)c1OCCCc1cc(C[S+](C)[O-])no1 (centres undefined) |
| > 2.5 | Cc1cc(-c2noc(C(F)(F)F)n2)cc(C)c1OCCCc1cc(CS(C)(=O)=O)no1 |
| > 2.5 | Cc1cc(-c2noc(C(F)(F)F)n2)cc(C)c1OCCCc1cc(CO)no1 |
| > 2.5 | CCOCc1cc(CCCOc2c(C)cc(-c3noc(C(F)(F)F)n3)cc2C)on1 |
| 0.617 | CC(=O)c1ccc(CCCOc2c(C)cc(-c3noc(C)n3)cc2C)o1 |
| 0.55 | Cc1nc(-c2cc(C)c(OCCCc3cc(C(F)(F)F)no3)c(C)c2)no1 |
| > 2.5 | Cc1cc(-c2noc(C(F)(F)F)n2)cc(C)c1OCCCc1cccc(F)n1 |
| > 2.5 | Cc1cc(CCCOc2c(C)cc(-c3noc(C(F)(F)F)n3)cc2C)on1 [PLECONARIL] |

Experiment: Tested for pharmacokinetic parameter in fasted Beagle dogs (Half-life) iv administration.
Type: ADME, organism-based, Canis lupus familiaris
Details: dog, in vivo
How it was run: as §1

| half-life [h] | SMILES |
| --- | --- |
| 27 | Cc1cc(CCCOc2c(C)cc(-c3noc(C(F)(F)F)n3)cc2C)on1 [PLECONARIL] |
| 7 | Cc1cc(CCCCCOc2c(Cl)cc(C3=NCCO3)cc2Cl)on1 [WIN-54954] |

Experiment: Tested for pharmacokinetic parameter in fasted Beagle dogs (Area Under Curve value) iv administration.
Type: ADME, organism-based, Canis lupus familiaris
Details: dog, in vivo
How it was run: as §1

| AUC [ng·h/mL] | SMILES |
| --- | --- |
| 11800 | Cc1cc(CCCOc2c(C)cc(-c3noc(C(F)(F)F)n3)cc2C)on1 [PLECONARIL] |
| 4910 | Cc1cc(CCCCCOc2c(Cl)cc(C3=NCCO3)cc2Cl)on1 [WIN-54954] |

Reference: ChEMBL document CHEMBL1128597, “Picornavirus inhibitors: trifluoromethyl substitution provides a global protective effect against hepatic metabolism” (J Med Chem, 1995)
